Results on 7 compounds are retold here after ChEMBL document CHEMBL1147731, “Potent 7-hydroxy-1,2,3,4-tetrahydroisoquinoline-3-carboxylic acid-based macrocyclic inhibitors of hepatitis C virus NS3 protease” (J Med Chem, 2006).

Numbered stars: 1 amine (or outer) side, 2 acyl side, 3 side chain; on linkers, the order of the positions; unused ones are H or OH. Bridge positions count the residues as written; N and C are the ends. Square brackets hold non-standard residues; d marks the D form. Peptide text beside a SMILES is read from it. * marks the point of attachment. Tic(7-O(CH2)6CO) = O=C([C@@H]1Cc2ccc(OCCCCCCC(=O)[*:3])cc2CN1[*:1])[*:2]; X1 = CCCC(N[*:1])C(=O)C(=O)[*:2]; Chg = N[C@H](C(=O)O)C1CCCCC1; Phg = N[C@H](C(=O)O)c1ccccc1; OtBu = CC(C)(C)O*

For one data set, the target named is NS3 (Hepatitis C virus, UniProt A3EZJ3). The data set can be described thus: Inhibition of HCV NS3 protease. Details: species or system Hepacivirus hominis. A digest of the protocol: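 Continuous spectrophotometric assay with NS4A-tethered single-chain NS3 serine protease, following cleavage of chromogenic ester substrates. Inhibition constants (Ki*) were determined. Compounds were tested as a mixture of two P1 diastereomers because pure P1 isomers racemized extensively under the assay conditions.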
NS3, sequence (A3EZJ3 whole entry): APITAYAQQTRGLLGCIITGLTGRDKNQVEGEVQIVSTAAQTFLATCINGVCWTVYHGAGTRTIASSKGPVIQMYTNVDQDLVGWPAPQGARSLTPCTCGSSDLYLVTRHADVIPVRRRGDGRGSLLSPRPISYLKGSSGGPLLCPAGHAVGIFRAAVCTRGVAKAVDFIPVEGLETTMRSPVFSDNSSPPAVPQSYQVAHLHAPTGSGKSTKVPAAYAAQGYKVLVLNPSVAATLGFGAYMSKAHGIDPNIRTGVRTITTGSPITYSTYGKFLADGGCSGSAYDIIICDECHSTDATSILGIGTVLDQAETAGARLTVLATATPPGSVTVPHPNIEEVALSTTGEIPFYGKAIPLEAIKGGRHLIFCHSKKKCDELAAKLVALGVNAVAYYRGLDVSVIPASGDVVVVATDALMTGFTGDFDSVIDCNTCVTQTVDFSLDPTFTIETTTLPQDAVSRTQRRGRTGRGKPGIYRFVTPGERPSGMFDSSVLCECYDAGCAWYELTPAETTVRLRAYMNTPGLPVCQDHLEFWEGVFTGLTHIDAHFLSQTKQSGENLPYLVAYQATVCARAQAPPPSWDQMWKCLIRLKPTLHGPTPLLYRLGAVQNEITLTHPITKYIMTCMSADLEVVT

Data set [1] in a line: Oral bioavailability in rat. Type of data set: ADME, organism-based. As to conditions: in vivo.
Data set [2] in a line: AUC in rat administered po. Type of data set: ADME, organism-based. The note with it: plasma.
Data set [3] in a line: AUC in rat administered sc. It is filed as ADME, organism-based. The note with it: plasma.

Broadly, the Ki is a measure of affinity in units of concentration, obtained from inhibition or displacement. A higher Ki goes with lower affinity. With `CCCC(NC(=O)[C@@H]1Cc2ccc3cc2CN1C(=O)[C@H](C1CCCCC1)NC(=O)CCCCCCO3)C(=O)C(=O)NCC(=O)NCc1ccccc1` (stereo not given in full), the affinity on NS3, expressed as Ki, was 2000 nM.

`CCCC(NC(=O)[C@@H]1Cc2ccc3cc2CN1C(=O)[C@H](C1CCCCC1)NC(=O)CCCCCCO3)C(=O)C(=O)NCC(=O)OCc1ccccc1` (stereo not given in full) yielded an inhibition constant (Ki) at NS3 of 1700 nM.

Compound `CCCC(NC(=O)[C@@H]1Cc2ccc3cc2CN1C(=O)[C@H](C1CCCCC1)NC(=O)CCCCCCO3)C(=O)C(N)=O` (stereo not given in full) registered an inhibition constant Ki on NS3 of 2100 nM.

On to `CCCC(NC(=O)[C@@H]1Cc2ccc3cc2CN1C(=O)[C@H](C1CCCCC1)NC(=O)CCCCCCO3)C(=O)C(=O)NCC(=O)O` (stereo not given in full), for which the Ki on NS3 turned out to be 3000 nM.

The bioavailability is dose-corrected exposure relative to a reference, in per cent. Low values mean poor availability, high ones good availability. Usually AUC stands for concentration integrated over time. With `CCCC(NC(=O)[C@@H]1Cc2ccc3cc2CN1C(=O)[C@H](C1CCCCC1)NC(=O)CCCCCCO3)C(=O)C(=O)NCC(=O)N[C@H](C(=O)N(C)C)c1ccccc1` (stereo not given in full) ([Chg][Tic(7-O(CH2)6CO)][X1]G[Phg]-NMe2; lactam N-2), the bioavailability in data set [1] was below 10%. Further, on NS3, the affinity, expressed as Ki, was 21 nM. Moreover, the values for the AUC in data set [2] and in data set [3] were 0.27 µM·h and 5.5 µM·h, respectively.

Take `CCCC(NC(=O)[C@@H]1Cc2ccc3cc2CN1C(=O)[C@H](C1CCCCC1)NC(=O)CCCCCCO3)C(=O)C(=O)NCC(=O)N[C@H](C(=O)O)c1ccccc1` (stereo not given in full) ([Chg][Tic(7-O(CH2)6CO)][X1]G[Phg]-OH; lactam N-2): the inhibitory constant (Ki) on NS3 was found to be 15 nM.

In turn, `CCCC(NC(=O)[C@@H]1Cc2ccc3cc2CN1C(=O)[C@H](C1CCCCC1)NC(=O)CCCCCCO3)C(=O)C(=O)NCC(=O)N[C@H](C(=O)OC(C)(C)C)c1ccccc1` (stereo not given in full) ([Chg][Tic(7-O(CH2)6CO)][X1]G[Phg]-OtBu; lactam N-2) showed an inhibition constant (Ki) on NS3 of 260 nM.
